# Screens (PubChem)
# Sampled rows, rich in hits. Any-hit rate of the full collection: about 2.5%.
# Efflux pump mplx = blocks antifungal efflux pumps in multiplex yeast assay; inhibition, % at 10 µM; S. cerevisiae Candida pump triplex, Nile Red efflux; 0.44% of 330,000 active;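 active = plate passing quality check with inhibition over a set limit, or well fluorescence over plate mean plus 4 SD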;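 also: Nile Red retained in pooled yeast measured as flow cytometry median fluorescence; 0% = buffer negative control and 100% = Enniatin B positive control; higher means more Nile Red kept so more efflux inhibition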
# ABCG2 inh = human ABCG2 inhibition, ABCB1 as counter-screen; inhibition, % at 6.6 µM; IgMXP3 cells, JC-1 efflux, flow cytometry; 0.1% of 190,000 active;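 active = inhibition above 80%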;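 also: 0% = DMSO and 100% = nicardipine control wells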
# Target sequence (Q9UNQ0 whole entry, looked up): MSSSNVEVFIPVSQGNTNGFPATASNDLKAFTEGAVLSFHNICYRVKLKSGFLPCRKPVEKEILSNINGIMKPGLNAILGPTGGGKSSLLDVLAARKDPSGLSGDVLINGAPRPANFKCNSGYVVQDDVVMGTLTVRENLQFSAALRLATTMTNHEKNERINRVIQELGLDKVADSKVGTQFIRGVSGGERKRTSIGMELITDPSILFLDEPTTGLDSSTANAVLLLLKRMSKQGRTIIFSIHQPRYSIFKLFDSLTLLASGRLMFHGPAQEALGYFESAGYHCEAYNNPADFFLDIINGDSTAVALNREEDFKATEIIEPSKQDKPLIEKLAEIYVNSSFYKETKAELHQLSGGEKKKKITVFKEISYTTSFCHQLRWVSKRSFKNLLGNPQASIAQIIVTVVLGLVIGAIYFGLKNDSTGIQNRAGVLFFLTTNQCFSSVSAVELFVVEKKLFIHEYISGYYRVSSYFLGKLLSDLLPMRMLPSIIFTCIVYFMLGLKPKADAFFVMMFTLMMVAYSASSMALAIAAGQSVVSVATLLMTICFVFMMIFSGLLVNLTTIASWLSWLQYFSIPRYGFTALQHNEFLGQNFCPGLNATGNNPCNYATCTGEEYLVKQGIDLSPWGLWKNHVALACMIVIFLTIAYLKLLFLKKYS
#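 Test system: IgMXP3 cells (ABCG2) mixed with DDAO far-red-labelled CCRF-Adr cells (ABCB1). Reagent: JC-1 transporter substrate. Compound dosing: single test compound dose, 6.6 µM final. Times: 10 min compound exposure, 25 °C. Detection: flow cytometry of retained JC-1 fluorescence. Read-out basis: efflux inhibition in percent versus controls. Controls: nicardipine and DMSO wells.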
# MEKK2 WT-MEK5 = raises or lowers MEK5 binding to wildtype human MEKK2 PB1 domain | binding response (% of control), % at 10 µM | AID 1531 | bead flow cytometry, Alexa488-MEK5 binding to MEKK2 WT; actives lie on both sides | 1.1% of 290,000 active | Q9Y2U5; in the data active = binding response below about 67% or above about 130%
# ABCB1 inh = blocks JC-1 efflux by human ABCB1 transporter; CCRF-Adr cells, flow cytometry; AID 1326; P08183; 0.067% of 190,000 active; inhibition, % at 6.6 µM; in the data active = inhibition above about 40%;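 also: 0% = vehicle and 100% = reference inhibitor; higher value means more JC-1 retained so stronger ABCB1 efflux block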
# MEKK3 PB1 HTS = MEKK3-MEK5 PB1 interaction, increase or decrease; Q99759; AID 1529; bead-based flow cytometry, Alexa488-MEK5 binding to MEKK3; actives lie on both sides; 0 = blocked by unlabeled MEK5, 100 = vehicle; binding response (% of control), % at 10 µM; 1.4% of 290,000 active;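 active = binding response more than 3 SD above or below the average of its plate-row segment, actives on both sides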;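 also: Alexa488 bead fluorescence after subtracting the streptavidin-only scavenger bead signal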
# MEKK2 mut-MEK5 = signal of MEK5 binding to mutant human MEKK2 PB1 domain. bead flow cytometry, Alexa488-MEK5 binding to MEKK2 mutant. percent response, % at 10 µM. 0.35% of 290,000 active. AID 1530; in the data active = percent response above about 24%, passing the limit was not always enough
# MEKK2wt confirm = raises or lowers MEK5 binding to wildtype human MEKK2, retest | bead flow cytometry, Alexa488-MEK5 binding to MEKK2 WT; actives lie on both sides | AID 1892 | binding response (% of control), % at 10 µM | shares compounds with MEKK3 PB1 HTS | 2.4% of 5,900 active; in the data active = binding response below about 16% or above about 210%; inactive = in between
# MEKK2mut-MEK5 = signal of MEK5 binding to mutant human MEKK2, retest; 2% of 5,900 active; shares compounds with MEKK3 PB1 HTS; percent response, % at 10 µM; bead flow cytometry, Alexa488-MEK5 binding to MEKK2 mutant; in the data active = percent response mostly above about 71%, no sharp cut-off; inactive = mostly below about 38%;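 also: higher means compound restores mutant binding toward wildtype level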
# MEKK3-MEK5 inh = confirmation of inhibitors of MEK5 binding to human MEKK3. shares compounds with MEKK3 PB1 HTS. bead flow cytometry, Alexa488-MEK5 binding to MEKK3; active compounds read low. binding response (% of control), % at 10 µM. 1.8% of 5,900 active;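 active = binding response below 72% of control, or above a set upper limit, though filed actives all read lower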;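 also: 100% = DMSO only wells and 0% = binding blocked by excess unlabeled MEK5; lower values mean stronger disruption of MEK5 binding to MEKK3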
# * marks the source's active call; other numbers are inactive results; / = not tested or not shown; [ ] = dose if it differs, or a comment.
SMILES,Efflux pump mplx,ABCG2 inh,MEKK2 WT-MEK5,ABCB1 inh,MEKK3 PB1 HTS,MEKK2 mut-MEK5,MEKK2wt confirm,MEKK2mut-MEK5,MEKK3-MEK5 inh
O=C(Nc1nnc(-c2ccncc2)o1)c1cccc(N2C(=O)CCC2=O)c1,0.1,5.5,103.0,1.2,100.0,2.0,/,/,/
O=C(N/N=C/c1ccc(OC(=O)c2ccccc2)cc1)c1cccc(O)c1,-0.1,-0.1,113.0,-0.3,137.0*,0.0,92.0,0.0,101.0
O=C(c1ccccc1)c1c2c(cc3sc4ccccc4[n+]13)-c1cccc3cccc-2c13,0.2,-9.1,60.0*[inhibitor],-0.5,91.0,-3.0,91.0,-2.0,93.0
CCC(=O)Nc1ccc(Cl)c(NC(=S)NC(=O)COc2ccc(Cl)cc2)c1,0.2,-5.1,97.0,-1.0,74.0*[inhibitor],-1.0,103.0,3.0,103.0
O=C(N/N=C/c1cc(Br)ccc1O)C(=O)Nc1ccccc1OC(F)(F)C(F)F,-0.2,1.1,104.0,-0.6,103.0,2.0,/,/,/
NC(=O)C(c1ccccn1)c1ncc(C(F)(F)F)cc1Cl (stereo not drawn),0.0,1.8,52.0,0.4,40.0*[inhibitor],-14.0,101.0,-1.0,103.0
CCN(CC)CCCN(C(=O)c1ccco1)c1nc(-c2ccc(Cl)cc2)cs1,0.0,/,169.0*,/,108.0,39.0*,158.0,29.0,108.0
COc1cccc(C(=O)Oc2cc3c4c(c2)C(C)=CC(C)(C)N4C(=O)C3=O)c1,0.0,14.1,85.0,2.8,95.0,-6.0,/,/,/
CCC(C)(C)NC(=O)CN(C(=O)CCC(=O)Nc1nccs1)c1cccc(C)c1,0.0,/,109.0,/,105.0,26.0*,104.0,0.0,102.0
c1ccc(-n2ncc3c(NCCN4CCCCC4)ncnc32)cc1,0.4,4.8,113.0,0.4,104.0,25.0*,122.0,11.0,104.0
COc1ccc(-c2nnc(SCc3csc(N)n3)n2C)cc1,-0.2,0.4,106.0,-0.1,105.0,7.0,/,/,/
Cc1ccc(NC(=O)CSc2n[nH]c(C)c2[N+](=O)[O-])cc1C,0.1,-10.9,104.0,-1.2,131.0*,0.0,100.0,2.0,100.0
CCCn1c(N2CCN(C(=O)N3CCCCC3)CC2)nc2ccccc21,0.1,3.0,2.0*[inhibitor],0.9,2.0*[inhibitor],-18.0,104.0,1.0,101.0
O=C(COC(=O)/C=C/c1cccc(Cl)c1)NCCC1=CCCCC1,0.0,1.1,109.0,0.0,130.0*,2.0,103.0,3.0,104.0
COCCCNC(=O)c1ccc2c(c1)OCO2,0.2,3.4,73.0,0.7,67.0*[inhibitor],-7.0,100.0,-3.0,103.0
CN(C)CC#CCC(O)(c1ccccc1)C1CCCCC1 (stereo not drawn),-0.1,/,109.0,/,104.0,5.0,/,/,/
COC(=O)CSc1nnc(COc2cccc3ccccc23)o1,-0.1,/,117.0,/,116.0,28.0*,105.0,4.0,108.0
CCCN1CCc2c(sc(NC(=O)C3CCN(S(=O)(=O)c4cccs4)CC3)c2C(N)=O)C1,0.0,/,/,/,/,/,/,/,/
O=C(NCCN1CCCCC1)c1ccco1,-0.1,2.9,116.0,0.8,129.0*,5.0,101.0,0.0,100.0
Cc1ccsc1/C=C(\C#N)C(=O)NCc1ccco1,0.1,5.8,103.0,0.0,128.0*,4.0,107.0,9.0,109.0
Cc1ccc(NC(=O)COc2ncnc3cc([N+](=O)[O-])ccc23)cc1S(=O)(=O)N1CCOCC1,0.0,/,96.0,/,102.0,4.0,/,/,/
O=C(COC(=O)C12CC3CC(CC(C3)C1)C2)NCc1ccccc1,-0.1,/,/,/,/,/,/,/,/
COc1cc(OC)c(-c2c3cc(O)c(=O)cc-3oc3cc(O)c(O)cc23)cc1OC,0.2,-0.3,88.0,0.4,100.0,-2.0,/,/,/
CCN(CC)c1nc(OCCNC(=O)Nc2ccccc2)nc(N(CC)CC)n1,0.3,8.0,118.0,1.1,111.0,24.0*,95.0,-9.0,96.0
O=C(Cn1c(C(F)(F)F)nc2ccccc21)N=Nc1c(O)[nH]c2ccc(Br)cc12,-0.5,0.5,109.0,-0.2,120.0,-1.0,/,/,/
SMILES,Efflux pump mplx,ABCG2 inh,MEKK2 WT-MEK5,ABCB1 inh,MEKK3 PB1 HTS,MEKK2 mut-MEK5,MEKK2wt confirm,MEKK2mut-MEK5,MEKK3-MEK5 inh
COc1ccc(CNC(=O)C(c2ccco2)N(C(=O)c2ccccn2)c2ccccc2)cc1 (stereo not drawn),0.2,0.3,55.0*[inhibitor],0.3,59.0*[inhibitor],-15.0,96.0,-4.0,98.0
CC1CC2=C(C(=O)O1)C(C)Nc1ccccc1N2 (stereo not drawn),0.4,1.0,105.0,0.1,155.0*,1.0,102.0,-1.0,100.0
CC(C)CCNC(=O)/C=C/c1ccc(Br)cc1,0.2,41.7,2.0*[inhibitor],1.7,2.0*[inhibitor],-15.0,93.0,-15.0,92.0
COc1ccc(N2CCN(C(=O)CSc3nnc4c(C)cc5ccc(C)c(C)c5n34)CC2)cc1,0.0,1.6,51.0,0.8,36.0*[inhibitor],-21.0,98.0,-2.0,96.0
CC(=O)c1ccc(NS(=O)(=O)c2ccc(N)cc2)cc1,-0.3,-1.1,118.0,-0.3,135.0*,1.0,101.0,12.0,104.0
N#Cc1c(NC(=O)CSc2nc(N)cc(=O)[nH]2)sc2c1CCCC2,0.0,-0.7,2.0*[inhibitor],0.0,1.0*[inhibitor],-13.0,95.0,1.0,101.0
CC(=O)CSc1nnc(-c2ccco2)n1-c1ccccc1,0.1,/,97.0,/,98.0,-3.0,/,/,/
CC1CCCC(C)N1C(=O)COc1ccc(F)cc1 (stereo not drawn),0.2,2.5,97.0,0.4,99.0,0.0,/,/,/
Cc1nn(-c2ccccc2)c(Cl)c1CN(C(=O)CCl)c1ccc(Cl)cc1,0.1,0.6,112.0,1.1,145.0*,3.0,100.0,-2.0,103.0
CCOC(=O)C(=NCCOC)NNc1cc(Cl)ccc1Cl,-0.2,34.6,108.0,1.1,140.0*,0.0,104.0,-1.0,101.0
CCCN1CCc2c(sc(NC(=O)Cc3ccc(F)cc3)c2C(N)=O)C1,0.0,/,102.0,/,102.0,7.0,/,/,/
O=C(CCCSc1nnnn1-c1ccccc1)c1ccc(F)cc1,/,1.7,94.0,0.5,92.0,-4.0,/,/,/
COc1ccccc1-n1nnnc1SC(C)C(=O)NC1CCCC1 (stereo not drawn),-0.2,/,/,/,/,/,/,/,/
